{
  "source": "PubChem BioAssay",
  "key": {"[1]": {"target": "Oxysterols receptor LXR-beta (Homo sapiens) (UniProt P55055)", "sequence (P55055 whole entry, looked up, the tested form may be a part)": "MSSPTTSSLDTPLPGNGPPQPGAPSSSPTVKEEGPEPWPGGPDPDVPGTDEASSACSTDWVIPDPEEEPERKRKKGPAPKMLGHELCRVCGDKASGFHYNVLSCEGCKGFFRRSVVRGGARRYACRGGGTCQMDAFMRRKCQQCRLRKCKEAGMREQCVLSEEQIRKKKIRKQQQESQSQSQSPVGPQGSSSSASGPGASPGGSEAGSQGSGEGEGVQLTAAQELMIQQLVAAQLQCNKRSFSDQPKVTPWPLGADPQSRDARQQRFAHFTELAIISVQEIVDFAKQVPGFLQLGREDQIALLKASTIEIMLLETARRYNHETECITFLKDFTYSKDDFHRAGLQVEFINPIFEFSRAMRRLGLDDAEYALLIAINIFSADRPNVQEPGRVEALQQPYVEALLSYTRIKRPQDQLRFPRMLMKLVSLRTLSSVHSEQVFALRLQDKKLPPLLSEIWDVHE", "assay": "nonspecific reporter activation via LXR – cell-based, luminescence, HEK293, H. contortus campaign, counter-screen for hcDAF-12 agonist project, confirmation (AID 743027;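 active means mean percent activation of the reporter above a cutoff set as the average over tested compounds plus their standard deviation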)", "settings": "HEK293 Gal4-LXR tk-luc reporter, 24 h, at 6.8 µM, active compounds read high, normalized: DMSO 0%, positive control 100%", "in_short": "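Assay system: Gal4-LXR and tk-luc reporter transfected HEK293 cells; Compound: 6.8 µM single dose; Times: one-day compound treatment at 37 °C; Technique: One-Glo luciferase luminescence; Read-out basis: % activation relative to DMSO and positive-control wells; Benchmarks: DMSO low control, positive-control high control; Repeats: three replicates per compound.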"}, "[2]": {"system": "Nuclear hormone receptor DAF-12 (Haemonchus contortus)", "assay": "hcDAF-12 luciferase reporter activation, retest – cell-based, luminescence, HEK293, lit1-tk-luc, triplicate, confirmation (AID 743032)", "settings": "HEK293 hcDAF-12 lit1-tk-luc reporter, at 6.8 µM, active compounds read high, % of Δ7-dafachronic acid response"}, "[3]": {"system": "DAF-12 nuclear receptor (Heterodera glycines), GAL4-LBD fusion", "assay": "hgDAF-12 GAL4 fusion reporter activation, retest – cell-based, luminescence, HEK293, GAL4-LBD fusion, confirmation (AID 743050;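 active means mean activation over triplicate wells above the hit cutoff derived from the earlier primary screen, cut at about 11% in these data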)", "settings": "HEK293 GAL4-hgDAF12 luciferase reporter, agonist mode; at 6.8 µM; active compounds read high; percent of butyrate response"}, "[4]": {"target": "Oxysterols receptor LXR-beta (Homo sapiens) (UniProt P55055)", "assay": "nonspecific reporter activation via LXR – cell-based, luminescence, HEK293, H. glycines campaign, counter-screen for hgDAF-12 agonist project, confirmation (AID 743051;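 active means mean activation of the triplicate above a set limit carried over from the primary screen, none filed active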)", "settings": "HEK293 Gal4-LXR luciferase reporter, 24 h; at 6.8 µM; active compounds read high", "in_short": "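System: HEK293 cells with Gal4-LXR and tk-luc reporter. Compound dosing: single nominal test compound dose of 6.8 µM. Timing: 3 h cell plating, then 24 h compound exposure at 37 °C. Detection: One-Glo luminescence after 15 min. Read-out basis: percent activation relative to median DMSO and positive-control wells. Benchmarks: DMSO low control, 0.68% final.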"}},
  "note": "The other results are listed elsewhere or left out. A number with no mark means an inactive call. Calls of active or inactive are those of the source.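 How the source made its calls, unless noted: active means mean activation across triplicate tests above the threshold derived from the earlier primary screen (cut at about 5.5% in these data); inactive means the rest.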",
  "data": [
    {"smiles": "NC(=O)c1ccccc1N=Cc1ccc2ccccc2c1", "values": [
      {"measurement": "activation", "setting": "[1]", "value": 0.6, "unit": "%"},
      {"measurement": "activation", "setting": "[2]", "value": "5.79% (active)"},
      {"measurement": "activation", "setting": "[3]", "value": "15.7% (active)"},
      {"measurement": "activation", "setting": "[4]", "value": 0.4, "unit": "%"}
    ]},
    {"smiles": "O=C(c1cnn(-c2ccc(Cl)cc2)c1)c1ccccc1O", "values": [
      {"measurement": "activation", "setting": "[1]", "value": 1.48, "unit": "%"},
      {"measurement": "activation", "setting": "[2]", "value": "7.41% (active)"},
      {"measurement": "activation", "setting": "[3]", "value": "12.9% (active)"},
      {"measurement": "activation", "setting": "[4]", "value": 0.81, "unit": "%"}
    ]},
    {"smiles": "Cc1cnc(NC(=O)c2ccc(Cl)nc2)s1", "values": [
      {"measurement": "activation", "setting": "[1]", "value": 0.78, "unit": "%"},
      {"measurement": "activation", "setting": "[2]", "value": "11.4% (active)"}
    ]}
  ]
}
